Reference: ChEMBL document CHEMBL3259574, “Environmentally benign synthesis and antimicrobial study of novel chalcogenophosphates” (Bioorg Med Chem Lett, 2014)

Key:
Escherichia coli = experiment: Antimicrobial activity against Escherichia coli MTCC1610 assessed as zone diameter at 100 ug/ml after 24 hrs incubation by agar diffusion as say cup method; type: functional; settings: MTCC1610, 24 h, read-out: DIZ
Outline: (§1)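 Agar cup diffusion on nutrient agar plates. Solidified plates were spread with 0.1% cell suspension (10^6 CFU/mL) of the test organism and held 15 min, then 6 mm wells were cut. Samples at 100 µg/mL in DMSO went into the wells, and plates were incubated 24 h at 30–35 °C. Inhibition zone diameter was measured in mm by digital vernier caliper. Triplicate parallel sets gave mean ± standard deviation, compared by ANOVA with Tukey test (P < 0.01).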

Pseudomonas aeruginosa = experiment: Antimicrobial activity against Pseudomonas aeruginosa MTCC424 assessed as zone diameter at 100 ug/ml after 24 hrs incubation by agar diffusion as say cup method; type: functional; settings: MTCC424, 24 h, read-out: DIZ; outline: as §1
Bacillus subtilis = experiment: Antimicrobial activity against Bacillus subtilis MTCC121 assessed as zone diameter at 100 ug/ml after 24 hrs incubation by agar diffusion as say cup method; type: functional; settings: MTCC121, 24 h, read-out: DIZ; outline: as §1
Staphylococcus aureus = experiment: Antimicrobial activity against Staphylococcus aureus MTCC1430 assessed as zone diameter at 100 ug/ml after 24 hrs incubation by agar diffusion as say cup method; type: functional; settings: MTCC1430, 24 h, read-out: DIZ; outline: as §1
Candida albicans = experiment: Antimicrobial activity against Candida albicans MTCC227 assessed as zone diameter at 100 ug/ml after 24 hrs incubation by agar diffusion as say cup method; type: functional; settings: MTCC227, 24 h, read-out: DIZ; outline: as §1
Pisum sativum [1] = experiment: Toxicity in pea seed germination assessed as seedling length; type: organism-based; settings: lathyrus oleraceus, in vivo
Cicer arietinum [2] = experiment: Toxicity in gram seed germination assessed as seedling fresh weight; type: organism-based; settings: in vivo
Vigna mungo = experiment: Toxicity in mung seed germination assessed as seedling fresh weight; type: organism-based; settings: in vivo
Pisum sativum [3] = experiment: Toxicity in pea seed germination assessed as seedling fresh weight; type: organism-based; settings: lathyrus oleraceus, in vivo
Cicer arietinum [4] = experiment: Toxicity in gram seed germination assessed as seedling length; type: organism-based; settings: in vivo

SMILES | zone of inhibition at 100 µg/mL (Escherichia coli) [mm] | zone of inhibition at 100 µg/mL (Pseudomonas aeruginosa) [mm] | zone of inhibition at 100 µg/mL (Bacillus subtilis) [mm] | zone of inhibition at 100 µg/mL (Staphylococcus aureus) [mm] | zone of inhibition at 100 µg/mL (Candida albicans) [mm] | Activity (Pisum sativum [1]) | Activity (Cicer arietinum [2]) | Activity (Vigna mungo) | Activity (Pisum sativum [3]) | Activity (Cicer arietinum [4])
O=C(N[C@H](CO)[C@H](O)c1ccc([N+](=O)[O-])cc1)C(Cl)Cl [CHLORAMPHENICOL] | 35 | 33.6 | 33.4 | 30.9 | – | – | – | – | – | –
O=P(OCc1ccccc1)(OCc1ccccc1)Sc1ccccc1 | 22.9 | 25.4 | 19.8 | 25.1 | 28.1 | – | – | – | – | –
CCOP(=O)(OCC)Sc1ccccc1 | 21 | 23.6 | 20.6 | 22.5 | 26.4 | Non-toxic | Non-toxic | Non-toxic | Non-toxic | Non-toxic
CC(C)OP(=O)(OC(C)C)[Se]c1ccccc1 | 35.1 | 33.4 | 33.1 | 30.5 | 38.6 | Non-toxic | Non-toxic | Non-toxic | Non-toxic | Non-toxic
CCOP(=O)(OCC)[Se]c1ccccc1 | 24.3 | 32.1 | 31.6 | 30.2 | 34 | Non-toxic | Non-toxic | Non-toxic | Non-toxic | Non-toxic
COP(=O)(OC)[Se]c1ccccc1 | 22.5 | 25.6 | 22.1 | 28.4 | 28.3 | – | – | – | – | –
O=P(OCc1ccccc1)(OCc1ccccc1)[Se]c1ccccc1 | 27.3 | 24.3 | 23.4 | 20.3 | 25.9 | – | – | – | – | –
